Source: ChEMBL document CHEMBL3227968, “Synthesis and antitumor activity of water-soluble (2-chloroethyl)nitrosoureas” (1979)
Activity calls are given as the source filed them. The calls are words filed in the database; no cut-off is given here.

Experiments:
L1210 [1] = test: Antitumor activity against mouse L1210 cells allografted in mouse assessed as median survival time at 32 mg/kg, ip qd for 8 days relative to control; assay type: functional; conditions: route intraperitoneal
Procedure, shortened: (§1)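 L1210 leukemia, 10⁶ cells per mouse implanted ip. Dosing ip once daily for 8 days from day 1, with solutions prepared fresh daily. Read-out: median survival time as %T/C = (MST treated/MST control) × 100, with T/C > 125 taken as significant inhibition. Survivors counted at 30 days, six mice per dose.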

L1210 [2] = test: Antitumor activity against mouse L1210 cells allografted in mouse assessed as tumor inhibition at 0.5 mg/kg, ip qd for 8 days relative to control; assay type: functional; conditions: route intraperitoneal; procedure, shortened: as §1
L1210 [3] = test: Antitumor activity against mouse L1210 cells allografted in mouse assessed as mouse survival after 30 days at 0.5 mg/kg, ip qd for 8 days relative to control; assay type: functional, organism-based; parameters: dose 0.5 mg/kg
Procedure, shortened: (§2)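 L1210 leukemia, 10⁶ cells implanted ip per mouse. Dosing ip once daily for 8 days starting day 1, with solutions prepared fresh daily. Six mice per dose level. Survivors counted at day 30. Median survival time also recorded as %T/C = (MST treated/MST control) × 100, with T/C > 125 taken as significant.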

L1210 [4] = test: Antitumor activity against mouse L1210 cells allografted in mouse assessed as mouse survival after 30 days at 16 mg/kg, ip qd for 8 days relative to control; assay type: functional, organism-based; parameters: dose 16 mg/kg; procedure, shortened: as §2
L1210 [5] = test: Antitumor activity against mouse L1210 cells allografted in mouse assessed as tumor inhibition at 0.25 mg/kg, ip qd for 8 days relative to control; assay type: functional; conditions: route intraperitoneal; procedure, shortened: as §1
L1210 [6] = test: Antitumor activity against mouse L1210 cells allografted in mouse assessed as mouse survival after 30 days at 2 mg/kg, ip qd for 8 days relative to control; assay type: functional, organism-based; parameters: dose 2 mg/kg; procedure, shortened: as §2
L1210 [7] = test: Antitumor activity against mouse L1210 cells allografted in mouse assessed as mouse survival after 30 days at 0.25 mg/kg, ip qd for 8 days relative to control; assay type: functional, organism-based; parameters: dose 0.25 mg/kg; procedure, shortened: as §2
L1210 [8] = test: Antitumor activity against mouse L1210 cells allografted in mouse assessed as mouse survival after 30 days at 32 mg/kg, ip qd for 8 days relative to control; assay type: functional, organism-based; parameters: dose 32 mg/kg; procedure, shortened: as §2
L1210 [9] = test: Antitumor activity against mouse L1210 cells allografted in mouse assessed as tumor inhibition at 16 mg/kg, ip qd for 8 days relative to control; assay type: functional; conditions: route intraperitoneal; procedure, shortened: as §1
L1210 [10] = test: Antitumor activity against mouse L1210 cells allografted in mouse assessed as tumor inhibition at 8 mg/kg, ip qd for 8 days relative to control; assay type: functional; conditions: route intraperitoneal; procedure, shortened: as §1
L1210 [11] = test: Antitumor activity against mouse L1210 cells allografted in mouse assessed as tumor inhibition at 2 mg/kg, ip qd for 8 days relative to control; assay type: functional; conditions: route intraperitoneal; procedure, shortened: as §1
L1210 [12] = test: Antitumor activity against mouse L1210 cells allografted in mouse assessed as mouse survival after 30 days at 1 mg/kg, ip qd for 8 days relative to control; assay type: functional, organism-based; parameters: dose 1 mg/kg; procedure, shortened: as §2
L1210 [13] = test: Antitumor activity against mouse L1210 cells allografted in mouse assessed as tumor inhibition at 4 mg/kg, ip qd for 8 days relative to control; assay type: functional; conditions: route intraperitoneal; procedure, shortened: as §1
L1210 [14] = test: Antitumor activity against mouse L1210 cells allografted in mouse assessed as tumor inhibition at 1 mg/kg, ip qd for 8 days relative to control; assay type: functional; conditions: route intraperitoneal; procedure, shortened: as §1
L1210 [15] = test: Antitumor activity against mouse L1210 cells allografted in mouse assessed as mouse survival after 30 days at 1 mg/kg, ip single dose relative to control; assay type: functional, organism-based; parameters: dose 1 mg/kg
Procedure, shortened: (§3)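 L1210 leukemia, 10⁶ cells implanted ip per mouse. One ip dose given on day 1. Six mice per dose level. Survivors counted at day 30. Median survival time also recorded as %T/C = (MST treated/MST control) × 100, with T/C > 125 taken as significant.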

L1210 [16] = test: Antitumor activity against mouse L1210 cells allografted in mouse assessed as tumor inhibition at 64 mg/kg, ip single dose relative to control; assay type: functional; conditions: route intraperitoneal
Procedure, shortened: (§4)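 L1210 leukemia, 10⁶ cells per mouse inoculated ip. Single ip dose given on day 1. Median survival time expressed as %T/C = (MST treated/MST control) × 100, with T/C > 125 counted as significant. Mice surviving at 30 days were recorded, six mice per treatment dose.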

L1210 [17] = test: Antitumor activity against mouse L1210 cells allografted in mouse assessed as median survival time at 32 mg/kg, ip single dose relative to control; assay type: functional; conditions: route intraperitoneal; procedure, shortened: as §4
L1210 [18] = test: Antitumor activity against mouse L1210 cells allografted in mouse assessed as tumor inhibition at 2 mg/kg, ip single dose relative to control; assay type: functional; conditions: route intraperitoneal; procedure, shortened: as §4
L1210 [19] = test: Antitumor activity against mouse L1210 cells allografted in mouse assessed as mouse survival after 30 days at 128 mg/kg, ip single dose relative to control; assay type: functional, organism-based; parameters: dose 128 mg/kg; procedure, shortened: as §3
L1210 [20] = test: Antitumor activity against mouse L1210 cells allografted in mouse assessed as mouse survival after 30 days at 8 mg/kg, ip single dose relative to control; assay type: functional, organism-based; parameters: dose 8 mg/kg; procedure, shortened: as §3
L1210 [21] = test: Antitumor activity against mouse L1210 cells allografted in mouse assessed as mouse survival after 30 days at 2 mg/kg, ip single dose relative to control; assay type: functional, organism-based; parameters: dose 2 mg/kg; procedure, shortened: as §3
L1210 [22] = test: Antitumor activity against mouse L1210 cells allografted in mouse assessed as mouse survival after 30 days at 4 mg/kg, ip single dose relative to control; assay type: functional, organism-based; parameters: dose 4 mg/kg; procedure, shortened: as §3
L1210 [23] = test: Antitumor activity against mouse L1210 cells allografted in mouse assessed as mouse survival after 30 days at 16 mg/kg, ip single dose relative to control; assay type: functional, organism-based; parameters: dose 16 mg/kg; procedure, shortened: as §3
L1210 [24] = test: Antitumor activity against mouse L1210 cells allografted in mouse assessed as tumor inhibition at 128 mg/kg, ip single dose relative to control; assay type: functional; conditions: route intraperitoneal; procedure, shortened: as §4
L1210 [25] = test: Antitumor activity against mouse L1210 cells allografted in mouse assessed as tumor inhibition at 8 mg/kg, ip single dose relative to control; assay type: functional; conditions: route intraperitoneal; procedure, shortened: as §4
L1210 [26] = test: Antitumor activity against mouse L1210 cells allografted in mouse assessed as tumor inhibition at 16 mg/kg, ip single dose relative to control; assay type: functional; conditions: route intraperitoneal; procedure, shortened: as §4
L1210 [27] = test: Antitumor activity against mouse L1210 cells allografted in mouse assessed as tumor inhibition at 4 mg/kg, ip single dose relative to control; assay type: functional; conditions: route intraperitoneal; procedure, shortened: as §4
L1210 [28] = test: Antitumor activity against mouse L1210 cells allografted in mouse assessed as tumor inhibition at 1 mg/kg, ip single dose relative to control; assay type: functional; conditions: route intraperitoneal; procedure, shortened: as §4
L1210 [29] = test: Antitumor activity against mouse L1210 cells allografted in mouse assessed as mouse survival after 30 days at 4 mg/kg, ip qd for 8 days relative to control; assay type: functional, organism-based; parameters: dose 4 mg/kg; procedure, shortened: as §2
L1210 [30] = test: Antitumor activity against mouse L1210 cells allografted in mouse assessed as mouse survival after 30 days at 8 mg/kg, ip qd for 8 days relative to control; assay type: functional, organism-based; parameters: dose 8 mg/kg; procedure, shortened: as §2
L1210 [31] = test: Antitumor activity against mouse L1210 cells allografted in mouse assessed as mouse survival after 30 days at 32 mg/kg, ip single dose relative to control; assay type: functional, organism-based; parameters: dose 32 mg/kg; procedure, shortened: as §3

| Compound | T/C (L1210 [1]) | T/C (L1210 [2]) | Survival (L1210 [3]) | T/C (L1210 [5]) | Survival (L1210 [6]) | Survival (L1210 [7]) | T/C (L1210 [9]) | T/C (L1210 [10]) | T/C (L1210 [11]) | Survival (L1210 [12]) | T/C (L1210 [13]) | T/C (L1210 [14]) | T/C (L1210 [17]) | T/C (L1210 [18]) | Survival (L1210 [20]) | Survival (L1210 [21]) | Survival (L1210 [22]) | T/C (L1210 [25]) | T/C (L1210 [26]) | T/C (L1210 [27]) | also measured |
| --- | --- | --- | --- | --- | --- | --- | --- | --- | --- | --- | --- | --- | --- | --- | --- | --- | --- | --- | --- | --- | --- |
| O=NN(CCCl)C(=O)N[C@H]1[C@H](O)[C@H](O)[C@H](O)[C@@H]1O | 186% | 114% | inactive | 107% | inactive | inactive | >471% | >471% | 143% | inactive | 250% | 114% |  |  |  |  |  |  |  |  | Survival (L1210 [4]): Active; Survival (L1210 [8]): inactive |
| O=NN(CCCl)C(=O)N[C@H]1[C@@H](O)[C@@H](O)[C@H](NC(=O)N(CCCl)N=O)[C@H](O)[C@@H]1O |  |  |  |  |  |  |  |  |  |  |  |  | >471% | 129% | inactive | inactive | inactive | 171% | >243% | 136% | Survival (L1210 [15]): inactive; T/C (L1210 [16]): 286%; Survival (L1210 [19]): inactive; Survival (L1210 [23]): inactive; T/C (L1210 [24]): 293%; T/C (L1210 [28]): 114% |
| O=NN(CCCl)C(=O)N[C@H]1[C@H](O)[C@@H](O)[C@@H](O)[C@@H]1O | 143% | 107% | inactive | 100% | inactive | inactive | 171% | 336% | 171% | inactive | 229% | 114% |  |  |  |  |  |  |  |  | Survival (L1210 [29]): inactive; Survival (L1210 [4]): inactive; Survival (L1210 [8]): inactive |
| O=NN(CCCl)C(=O)NCCCl [CARMUSTINE] | 193% | 100% | inactive | 100% | inactive | inactive | >471% | 293% | 114% | inactive | 193% | 100% | >471% | 114% | inactive | inactive | inactive | 193% | 271% | 143% | Survival (L1210 [30]): inactive; Survival (L1210 [29]): inactive; Survival (L1210 [4]): Active |
| O=NN(CCCl)C(=O)N[C@H]1[C@H](O)[C@H](O)[C@@H](O)[C@@H]1O | 171% | 114% | inactive | 144% | inactive | inactive | >471% | 243% | 221% | inactive | 207% | 157% |  |  |  |  |  |  |  |  | Survival (L1210 [30]): inactive; Survival (L1210 [8]): inactive |
| O=NN(CCCl)C(=O)N[C@H]1[C@@H](O)[C@@H](O)[C@H](NC(=O)N(CCCl)N=O)[C@@H](O)[C@@H]1O |  |  |  |  |  |  |  |  |  |  |  |  | 136% | 150% | inactive | inactive | inactive | 214% | >471% | 171% | Survival (L1210 [31]): inactive |
| O=NN(CCCl)C(=O)N[C@@H]1[C@H](O)[C@H](NC(=O)N(CCCl)N=O)[C@@H](O)[C@H](O)[C@H]1O |  |  |  |  |  |  |  |  |  |  |  |  | 214% | 121% | inactive | inactive | inactive | 171% | 179% | 114% | Survival (L1210 [15]): inactive; T/C (L1210 [16]): 250%; Survival (L1210 [19]): inactive; Survival (L1210 [23]): inactive; Survival (L1210 [31]): inactive; T/C (L1210 [24]): 86%; T/C (L1210 [28]): 100% |
